We go through eleven compounds from article PMC2858585 (DNA and cell biology, 2008).

“Also recorded” adds a separate entry of the source. Like-named read-outs stand apart in the source and are kept apart here. Bounds are passed on as bounds.

For data set [1], the target named is T1, Recombinant SPEH1 (Strongylocentrotus purpuratus, UniProt B2MWN2). Briefly: Hydrolysis of EETs and EpOMEs analyzed by LC-MS/MS, recombinant SPEH1. It is filed as biochemical. The settings on record: natural substrates, adjusted for estimated purity.
In data set [2] the test system is Recombinant CEEH1. The following applies: natural substrates, ref Harris et al. (2008); cited from earlier work.
Data set [3] concerns the target T1, Recombinant SPEH1. It is filed as biochemical.
Data set [4] deals with SPEH2. Put plainly: Radiometric epoxide hydrolase assay with t-DPPO, recombinant SPEH2. It is filed as biochemical, Strongylocentrotus purpuratus. The settings on record: t-DPPO as substrate. An outline of the steps:
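Recombinant enzyme with a C-terminal six-histidine tag, expressed in baculovirus-infected Trichoplusia ni High Five cells (0.1 MOI, 72 h at 28°C). […] The radiometric assay used tritium-labelled t-DPPO as substrate, with enzyme at 0.3 µg/mL, and was terminated at 10 min.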

Data set [5] deals with Recombinant CEEH1. The settings on record: ref Harris et al. (2008), cited from earlier work.
The next data set concerns Recombinant human sEH. The settings on record: ref Morisseau et al. (2000), cited from earlier work.
Data set [6] concerns the target T1, Recombinant SPEH1. Put plainly: Fluorescent IC50 assay with PHOME as substrate, recombinant SPEH1. It is filed as biochemical.
For data set [7], the system named is Recombinant CEEH1. The following applies: read-out: Recombinant CEEH1 IC50; PHOME as substrate; ref Harris et al. (2008); cited from earlier work.
In a further data set the test system is SPEH1. Briefly: Phosphatase assay with AttoPhos, SPEH1. It is filed as biochemical, Strongylocentrotus purpuratus. The settings on record: AttoPhos as substrate.
Data set [8] deals with SPEH2. Briefly: Phosphatase assay with AttoPhos, SPEH2. It is filed as biochemical, Strongylocentrotus purpuratus. The following applies: AttoPhos as substrate.
For data set [9], the target named is T1, Recombinant SPEH1. Briefly: Inhibition of recombinant SPEH1, [3H] t-DPPO as substrate. The settings on record: read-out: Recombinant SPEH1 IC50. It is filed as biochemical.
[10] abbreviates: t-DPPO as substrate, recombinant SPEH1.
[11] abbreviates: t-DPPO as substrate, recombinant CEEH1.
[12] abbreviates: t-DPPO as substrate, recombinant human sEH.

In the case of `CCCCCC1OC1C/C=C\C/C=C\C/C=C\CCCC(=O)O` (stereo not drawn) [14,15-EET], the Specific activity at Recombinant SPEH1 [1] was 330 ± 64 nmol/min/mg; in the data set on Recombinant CEEH1 [2], 615 ± 10.8 nmol/min/mg.

As to `CCCCCC=CCC1OC1CCCCCCCC(=O)O` (stereo not drawn) [9,10-EpOME, 9,10-epoxy-12-octadecenoate], the Specific activity was 4800 ± 210 nmol/min/mg at Recombinant SPEH1 [1] and 137 ± 1.77 nmol/min/mg in the data set on Recombinant CEEH1 [2].

As for `c1ccc(CC2OC2c2ccccc2)cc1` (stereo not drawn) [t-DPPO], the Km on Recombinant SPEH1 [3] (setting [10]) was 35 ± 1.2 µM; with Recombinant CEEH1 [5] (setting [11]) it was 160 ± 21 µM; in the data set on Recombinant human sEH (setting [12]), 6.2 ± 0.6 µM. In addition, the results for the turnover number (kcat) at Recombinant SPEH1 [3] (setting [10]), in the data set on Recombinant CEEH1 [5] (setting [11]) and in the data set on Recombinant human sEH (setting [12]) were 44 ± 0.71 s⁻¹, 12 ± 0.5 s⁻¹ and 4.3 ± 0.3 s⁻¹, respectively. Also, the Specific activity at Recombinant SPEH1 [3] (t-DPPO as substrate, recombinant SPEH1, adjusted for estimated purity) was 3100 ± 270 nmol/min/mg; in the data set with Recombinant CEEH1 [5] (setting [11]), 3000 ± 230 nmol/min/mg; with Recombinant human sEH (setting [12]), 4500 ± 200 nmol/min/mg. The kcat/Km ratio is 1.3 at Recombinant SPEH1 [3] (t-DPPO, SPEH1, unit not given); 0.07 in the data set on Recombinant CEEH1 [5] (t-DPPO, nematode enzyme, unit not given); 0.7 in the data set on Recombinant human sEH (t-DPPO, human enzyme, unit not given). Moreover, in the data set with SPEH2 [4], the “EH activity of SPEH2 with t-DPPO” value is listed as “not active; also recorded: did not display activity”.

In the case of `CCCCC/C=C\C[C@H]1O[C@H]1C/C=C\C/C=C\CCCC(=O)O` [11,12-EET], the values for the Specific activity on Recombinant SPEH1 [1] and in the data set with Recombinant CEEH1 [2] were 490 ± 140 nmol/min/mg and 205 ± 15.3 nmol/min/mg, respectively.

For the compound `O=C(O)CCCCCCCCCCCNC(=O)NC12CC3CC(CC(C3)C1)C2` [AUDA, 12-(3-adamantane-1-yl-ureido)-dodecanoic acid], the IC50 on Recombinant SPEH1 [6] was 160 ± 13 nM; in the data set with Recombinant CEEH1 [7] it was 27 ± 0.29 nM.

Consider `O=C(NC1CCCCC1)NC1CCCCC1` [DCU, N,N′-dicyclohexylurea], for which, in the data set with Recombinant CEEH1 [7], the concentration for half-maximal inhibition (IC50) is 41000 nM.

Regarding `CCCCC/C=C\C/C=C\CC1OC1C/C=C\CCCC(=O)O` (stereo not drawn) [8,9-EET], the Specific activity at Recombinant SPEH1 [1] was 33 ± 7.2 nmol/min/mg; with Recombinant CEEH1 [2], 45.2 ± 1.00 nmol/min/mg.

With `O=P(O)(O)Oc1ccc2nc(-c3nc4ccccc4s3)sc2c1` [AttoPhos], the “Phosphatase activity of SPEH1 with AttoPhos” value in the data set on SPEH1 is reported as “did not display phosphatase activity”. Further, in the data set with SPEH2 [8], the “Phosphatase activity of SPEH2 with AttoPhos” value is recorded as “did not display phosphatase activity”.

Take `CCCCCCCCCCCCNC(=O)NC1CCCCC1` [CDU, N-cyclohexyl-N′-dodecylurea]: the half-inhibitory concentration (IC50) in the data set with Recombinant CEEH1 [7] is 160 ± 23 nM.

With `O=C(NC1CCCCC1)NC12CC3CC(CC(C3)C1)C2` [ACU, N-adamantyl-N′-cyclohexylurea], the IC50 in the data set with Recombinant CEEH1 [7] was 2500 ± 120 nM.

Regarding `CCNC(=O)NC1CCCCC1` [CEU, N-cyclohexyl-N′-ethylurea], the IC50 on Recombinant SPEH1 [9] and with Recombinant CEEH1 [7] was greater than 50000 nM throughout.
